How the values were obtained:
SW-620 = assay: Antitumor activity against human SW620 cells after 48 hrs by MTT assay; assay type: functional; details: SW-620, 48 h
NCI-H226 = assay: Antitumor activity against human NCI-H226 cells after 48 hrs by MTT assay; assay type: functional, cell-based; details: NCI-H226, 48 h
Method in brief: (§1)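 Cells grown at 37 °C in humidified 5% CO2, seeded at 1×10^4 cells/well, and allowed to attach for 24 h. They were then exposed to a range of concentrations for 48 h, washed with PBS, and given 1 mg/ml MTT for 2 h. Formazan was dissolved in DMSO and read at 570 nm.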

HOP-62 = assay: Antitumor activity against human HOP62 cells after 48 hrs by MTT assay; assay type: functional; details: HOP-62, 48 h
MCF7 = assay: Antitumor activity against human MCF7 cells after 48 hrs by MTT assay; assay type: functional; details: MCF7, 48 h
CAKI-1 = assay: Antitumor activity against human Caki1 cells after 48 hrs by MTT assay; assay type: functional; details: CAKI-1, 48 h
SF-539 = assay: Antitumor activity against human SF539 cells after 48 hrs by MTT assay; assay type: functional; details: SF-539, 48 h
CCRF-CEM = assay: Antitumor activity against human CCRF-CEM cells after 48 hrs by MTT assay; assay type: functional
A549 = assay: Antitumor activity against human A549 cells after 48 hrs by MTT assay; assay type: functional; details: A549, 48 h
PC-3 = assay: Antitumor activity against human PC3 cells after 48 hrs by MTT assay; assay type: functional; details: PC-3, 48 h
OVCAR-4 = assay: Antitumor activity against human OVCAR4 cells after 48 hrs by MTT assay; assay type: functional; details: OVCAR-4, 48 h
[1] = Antitumor activity against human Hs 578T cells after 48 hrs by MTT assay; assay type: functional
SNB-75 = assay: Antitumor activity against human SNB75 cells after 48 hrs by MTT assay; assay type: functional; details: SNB-75, 48 h
SR = assay: Antitumor activity against human SR cells after 48 hrs by MTT assay; assay type: functional
[2] = Antitumor activity against human […] cells after 48 hrs by MTT assay; assay type: functional
OVCAR-3 = assay: Antitumor activity against human OVCAR-3 cells after 48 hrs by MTT assay; assay type: functional; details: OVCAR-3, 48 h
786-0 = assay: Antitumor activity against human 786-0 cells after 48 hrs by MTT assay; assay type: functional; details: 786-0, 48 h
SK-MEL-28 = assay: Antitumor activity against human SK-MEL-28 cells after 48 hrs by MTT assay; assay type: functional; details: SK-MEL-28, 48 h
UO-31 = assay: Antitumor activity against human UO31 cells after 48 hrs by MTT assay; assay type: functional; details: UO-31, 48 h
MDA-MB-435 = assay: Antitumor activity against human MDA-MB-435 cells after 48 hrs by MTT assay; assay type: functional; details: MDA-MB-435, 48 h
HOP-92 = assay: Antitumor activity against human HOP92 cells after 48 hrs by MTT assay; assay type: functional; details: HOP-92, 48 h
BT-549 = assay: Antitumor activity against human BT549 cells after 48 hrs by MTT assay; assay type: functional; details: BT-549, 48 h
KM12 = assay: Antitumor activity against human KM12 cells after 48 hrs by MTT assay; assay type: functional; details: KM12, 48 h
TK-10 = assay: Antitumor activity against human TK10 cells after 48 hrs by MTT assay; assay type: functional; details: TK-10, 48 h
UACC-62 = assay: Antitumor activity against human UACC62 cells after 48 hrs by MTT assay; assay type: functional; details: UACC-62, 48 h
SF-295 = assay: Antitumor activity against human SF295 cells after 48 hrs by MTT assay; assay type: functional; details: SF-295, 48 h
OVCAR-5 = assay: Antitumor activity against human OVCAR5 cells after 48 hrs by MTT assay; assay type: functional; details: OVCAR-5, 48 h
MDA-MB-231 = assay: Antitumor activity against human MDA-MB-231 cells after 48 hrs by MTT assay; assay type: functional; details: MDA-MB-231, 48 h
U-251 = assay: Antitumor activity against human U251 cells after 48 hrs by MTT assay; assay type: functional; details: U-251, 48 h
SN12C = assay: Antitumor activity against human SN12C cells after 48 hrs by MTT assay; assay type: functional
NCI-H23 = assay: Antitumor activity against human NCI-H23 cells after 48 hrs by MTT assay; assay type: functional; details: NCI-H23, 48 h
A498 = assay: Antitumor activity against human A498 cells after 48 hrs by MTT assay; assay type: functional; details: A498, 48 h; method in brief: as §1
[3] = read-out: pLC50 (the source's name) (converted)

With `OCc1ccc(-c2nn(Cc3ccccc3)c3cc[se]c23)o1` the GI50 (SW-620) was 35.5 µM, the CC50 (SW-620; [3]) was greater than 100 µM and the TGI (SW-620; read-out: pTGI) was greater than 100 µM. The GI50 (NCI-H226) was 0.316 µM, the TGI (NCI-H226; read-out: pTGI (converted)) was 0.977 µM and the GI50 (HOP-62) was 39.8 µM. It also gave a CC50 (HOP-62; [3]) greater than 100 µM, a TGI (HOP-62; read-out: pTGI) greater than 100 µM and a GI50 (MCF7; read-out: pGI50 (converted)) of 11.2 µM. It also gave a CC50 (MCF7; [3]) greater than 100 µM, a TGI (MCF7; read-out: pTGI) greater than 100 µM and a CC50 (CAKI-1; [3]) greater than 100 µM. For the same compound, the TGI (CAKI-1; read-out: pTGI) was greater than 100 µM, the GI50 (SF-539) was 27.5 µM and the CC50 (SF-539; [3]) was greater than 100 µM. It also gave a TGI (SF-539; read-out: pTGI) greater than 100 µM, a GI50 (CCRF-CEM) of 24.5 µM and a CC50 (CCRF-CEM; [3]) greater than 100 µM. It also gave a TGI (CCRF-CEM; read-out: pTGI) greater than 100 µM, a GI50 (A549) of 36.3 µM and a CC50 (A549; [3]) greater than 100 µM. It also gave a TGI (A549; read-out: pTGI) greater than 100 µM, a GI50 (PC-3; read-out: pGI50 (converted)) of 27.5 µM and a CC50 (PC-3; [3]) greater than 100 µM. For the same compound, the TGI (PC-3; read-out: pTGI) was greater than 100 µM, the GI50 (OVCAR-4) was 26.3 µM and the CC50 (OVCAR-4; [3]) was greater than 100 µM. For the same compound, the TGI (OVCAR-4; read-out: pTGI) was greater than 100 µM, the GI50 [1] was 20 µM and the CC50 [1, 3] was greater than 100 µM. For the same compound, the TGI ([1]; read-out: pTGI (converted)) was 74.1 µM, the GI50 (SNB-75) was 22.4 µM and the CC50 (SNB-75; [3]) was greater than 100 µM. It also gave a TGI (SNB-75; read-out: pTGI (converted)) of 100 µM, a GI50 (SR) of 21.9 µM and a CC50 (SR; [3]) greater than 100 µM. It also gave a TGI (SR; read-out: pTGI (converted)) of 63.1 µM, a GI50 [2] of 22.4 µM and a CC50 [2, 3] greater than 100 µM. The TGI ([2]; read-out: pTGI) was greater than 100 µM, the GI50 (OVCAR-3) was 13.2 µM and the CC50 (OVCAR-3; [3]) was greater than 100 µM. The TGI (OVCAR-3; read-out: pTGI (converted)) was 79.4 µM, the GI50 (786-0; read-out: pGI50 (converted)) was 33.1 µM and the CC50 (786-0; [3]) was greater than 100 µM. It also gave a TGI (786-0; read-out: pTGI) greater than 100 µM, a GI50 (SK-MEL-28) of 28.8 µM and a CC50 (SK-MEL-28; [3]) greater than 100 µM. It also gave a TGI (SK-MEL-28; read-out: pTGI (converted)) of 91.2 µM, a GI50 (UO-31; read-out: pGI50 (converted)) of 41.7 µM and a CC50 (UO-31; [3]) greater than 100 µM. It also gave a TGI (UO-31; read-out: pTGI) greater than 100 µM, a GI50 (MDA-MB-435) of 23.4 µM and a CC50 (MDA-MB-435; [3]) greater than 100 µM. It also gave a TGI (MDA-MB-435; read-out: pTGI (converted)) of 75.9 µM, a GI50 (HOP-92) of 18.2 µM and a CC50 (HOP-92; [3]) greater than 100 µM. The TGI (HOP-92; read-out: pTGI (converted)) was 79.4 µM, the GI50 (BT-549) was 25.1 µM and the CC50 (BT-549; [3]) was greater than 100 µM. For the same compound, the TGI (BT-549; read-out: pTGI (converted)) was 95.5 µM, the GI50 (KM12) was 49 µM and the CC50 (KM12; [3]) was greater than 100 µM. It also gave a TGI (KM12; read-out: pTGI) greater than 100 µM, a GI50 (TK-10; read-out: pGI50 (converted)) of 1.7 µM and a CC50 (TK-10; [3]) greater than 100 µM. The TGI (TK-10; read-out: pTGI) was greater than 100 µM, the GI50 (UACC-62) was 2.19 µM and the CC50 (UACC-62; [3]) was greater than 100 µM. The TGI (UACC-62; read-out: pTGI (converted)) was 55 µM, the GI50 (SF-295) was 19.1 µM and the CC50 (SF-295; [3]) was greater than 100 µM. It also gave a TGI (SF-295; read-out: pTGI (converted)) of 63.1 µM, a GI50 (OVCAR-5; read-out: pGI50 (converted)) of 7.41 µM and a CC50 (OVCAR-5; [3]) greater than 100 µM. It also gave a TGI (OVCAR-5; read-out: pTGI) greater than 100 µM, a GI50 (MDA-MB-231) of 36.3 µM and a CC50 (MDA-MB-231; [3]) greater than 100 µM. The TGI (MDA-MB-231; read-out: pTGI) was greater than 100 µM, the GI50 (U-251) was 27.5 µM and the CC50 (U-251; [3]) was greater than 100 µM. The TGI (U-251; read-out: pTGI) was greater than 100 µM, the GI50 (SN12C; read-out: pGI50 (converted)) was 43.6 µM and the CC50 (SN12C; [3]) was greater than 100 µM. It also gave a TGI (SN12C; read-out: pTGI) greater than 100 µM, a GI50 (NCI-H23) of 42.7 µM and a CC50 (NCI-H23; [3]) greater than 100 µM. For the same compound, the TGI (NCI-H23; read-out: pTGI) was greater than 100 µM, the GI50 (A498; read-out: pGI50 (converted)) was 0.162 µM and the CC50 (A498; read-out: pLC50 (converted)) was 0.631 µM. The TGI (A498; read-out: pTGI) was 0.324 µM.

Reference: ChEMBL document CHEMBL1157034, “Synthesis of 1-benzyl-3-(5-hydroxymethyl-2-furyl)selenolo[3,2-c]pyrazole derivatives as new anticancer agents” (Eur J Med Chem, 2010)
